Measurements reported in ChEMBL document CHEMBL1142188, “Fitness costs of fluoroquinolone resistance in Streptococcus pneumoniae” (2007).
≈ marks a conversion by molar mass, not a printed value.

Experiments:
Streptococcus pneumoniae [1] = test: Antimicrobial activity against Streptococcus pneumoniae R6 transformants with gyrA E85K mutation; assay type: functional
Summary of the method: (§1)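 MIC by Etest on tryptic soy agar with 5% sheep blood, incubated overnight at 35°C, or by serial dilution in Mueller-Hinton broth with 5% horse blood per CLSI protocols. Each assay was run twice. Strains were R6 or R6 transformed with QRDR alleles from levofloxacin-resistant clinical isolates, with mutations confirmed by PCR sequencing.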

Streptococcus pneumoniae [2] = test: Antimicrobial activity against Streptococcus pneumoniae R6 transformants with parE D435N and gyrA S81F mutation; assay type: functional; summary of the method: as §1
Streptococcus pneumoniae [3] = test: Antimicrobial activity against Streptococcus pneumoniae R6 transformants with parC S79Y and gyrA E85K mutation; assay type: functional; summary of the method: as §1
Streptococcus pneumoniae [4] = test: Antimicrobial activity against Streptococcus pneumoniae R6 transformants with gyrA S81F mutation; assay type: functional; summary of the method: as §1
Streptococcus pneumoniae [5] = test: Antimicrobial activity against Streptococcus pneumoniae R6 transformants with gyrA S81Y mutation; assay type: functional; summary of the method: as §1
Streptococcus pneumoniae [6] = test: Antimicrobial activity agaisnt Streptococcus pneumoniae R6 transformants with parC S79F and gyrA E85K mutation; assay type: functional; summary of the method: as §1
Streptococcus pneumoniae [7] = test: Antimicrobial activity against Streptococcus pneumoniae R6 transformants with parC S79Y and gyrA S81F mutation; assay type: functional; summary of the method: as §1
Streptococcus pneumoniae [8] = test: Antimicrobial activity against Streptococcus pneumoniae R6 transformants with parC D83Y mutation; assay type: functional; summary of the method: as §1
Streptococcus pneumoniae [9] = test: Antimicrobial activity against Streptococcus pneumoniae R6 transformants with parC S79F and gyrA S81F mutation; assay type: functional; summary of the method: as §1
Streptococcus pneumoniae [10] = test: Antimicrobial activity agaisnt Streptococcus pneumoniae R6 transformants with parC S79Y mutation; assay type: functional; summary of the method: as §1
Streptococcus pneumoniae [11] = test: Antimicrobial activity against Streptococcus pneumoniae R6 transformants with parC D83Y and gyrA S81F mutation; assay type: functional; summary of the method: as §1
Streptococcus pneumoniae [12] = test: Antimicrobial activity against Streptococcus pneumoniae R6 transformants with parE D435N mutation; assay type: functional; summary of the method: as §1
Streptococcus pneumoniae [13] = test: Antimicrobial activity against Streptococcus pneumoniae R6 transformants with parC S79F mutation; assay type: functional; summary of the method: as §1
Streptococcus pneumoniae [14] = test: Antimicrobial activity against Streptococcus pneumoniae R6 transformants with parE D435N and gyrA S81Y mutation; assay type: functional; summary of the method: as §1
Streptococcus pneumoniae [15] = test: Antimicrobial activity against Streptococcus pneumoniae R6 transformants with parC D83Y and gyrA S81Y mutation; assay type: functional; summary of the method: as §1
Streptococcus pneumoniae [16] = test: Antimicrobial activity against Streptococcus pneumoniae R6 transformants with parC S79F and gyrA S81Y mutation; assay type: functional; summary of the method: as §1
Streptococcus pneumoniae [17] = test: Antimicrobial activity against Streptococcus pneumoniae R6 transformants with parE D435N and gyrA E85K mutation; assay type: functional; summary of the method: as §1
Streptococcus pneumoniae [18] = test: Antimicrobial activity against Streptococcus pneumoniae R6 transformants with parC D83Y and gyrA E85K mutation; assay type: functional; summary of the method: as §1
Streptococcus pneumoniae [19] = test: Antimicrobial activity against Streptococcus pneumoniae R6; assay type: functional; summary of the method: as §1
Streptococcus pneumoniae [20] = test: Antimicrobial activity agaisnt Streptococcus pneumoniae R6 transformants with parC D83Y and gyrA S81F mutation in presence of reserpine
Streptococcus pneumoniae [21] = test: Antimicrobial activity against Streptococcus pneumoniae R6 transformants with parC S79Y and gyrA E85K mutation in presence of reserpine
Streptococcus pneumoniae [22] = test: Antimicrobial activity against Streptococcus pneumoniae R6 transformants with parC D83Y and gyrA E85K mutation in presence of reserpine
Streptococcus pneumoniae [23] = test: Antimicrobial activity against Streptococcus pneumoniae R6 transformants with parE D435N and gyrA S81Y mutation in presence of reserpine
Streptococcus pneumoniae [24] = test: Antimicrobial activity against Streptococcus pneumoniae R6 transformants with parE D435N and gyrA E85K mutation in presence of reserpine
Streptococcus pneumoniae [25] = test: Antimicrobial activity against Streptococcus pneumoniae R6 transformants with parC S79F and gyrA S81Y mutation in presence of reserpine
Streptococcus pneumoniae [26] = test: Antimicrobial activity against Streptococcus pneumoniae R6 transformants with parC D83Y and gyrA S81Y mutation in presence of reserpine
Streptococcus pneumoniae [27] = test: Antimicrobial activity against Streptococcus pneumoniae R6 transformants with parC S79Y and gyrA S81F mutation in presence of reserpine
Streptococcus pneumoniae [28] = test: Antimicrobial activity against Streptococcus pneumoniae R6 transformants with parE D435N and gyrA S81F mutation in presence of reserpine
Streptococcus pneumoniae [29] = test: Antimicrobial activity against Streptococcus pneumoniae R6 transformants with parC S79Y mutation in presence of reserpine
Streptococcus pneumoniae [30] = test: Antimicrobial activity against Streptococcus pneumoniae R6 transformants with parC S79F and gyrA S81F mutation in presence of reserpine
Streptococcus pneumoniae [31] = test: Antimicrobial activity against Streptococcus pneumoniae R6 transformants with parE D435N mutation in presence of reserpine
Streptococcus pneumoniae [32] = test: Antimicrobial activity against Streptococcus pneumoniae R6 transformants with parC S79F and gyrA E85K mutation in presence of reserpine
Streptococcus pneumoniae [33] = test: Antimicrobial activity against Streptococcus pneumoniae R6 transformants with gyrA S81Y mutation in presence of reserpine
Streptococcus pneumoniae [34] = test: Antimicrobial activity against Streptococcus pneumoniae R6 transformants with parC S79F mutation in presence of reserpine
Streptococcus pneumoniae [35] = test: Antimicrobial activity against Streptococcus pneumoniae R6 transformants with gyrA S81F mutation in presence of reserpine
Streptococcus pneumoniae [36] = test: Antimicrobial activity against Streptococcus pneumoniae R6 transformants with parC D83Y mutation in presence of reserpine

| SMILES | MIC (Streptococcus pneumoniae [1]) | MIC (Streptococcus pneumoniae [2]) | MIC (Streptococcus pneumoniae [3]) | MIC (Streptococcus pneumoniae [4]) | MIC (Streptococcus pneumoniae [5]) | MIC (Streptococcus pneumoniae [6]) | MIC (Streptococcus pneumoniae [7]) | MIC (Streptococcus pneumoniae [8]) | MIC (Streptococcus pneumoniae [9]) | MIC (Streptococcus pneumoniae [10]) | MIC (Streptococcus pneumoniae [11]) | MIC (Streptococcus pneumoniae [12]) | MIC (Streptococcus pneumoniae [13]) | MIC (Streptococcus pneumoniae [14]) | MIC (Streptococcus pneumoniae [15]) | MIC (Streptococcus pneumoniae [16]) | MIC (Streptococcus pneumoniae [17]) | MIC (Streptococcus pneumoniae [18]) | MIC (Streptococcus pneumoniae [19]) | further results |
| --- | --- | --- | --- | --- | --- | --- | --- | --- | --- | --- | --- | --- | --- | --- | --- | --- | --- | --- | --- | --- |
| COc1c(N2CCNC(C)C2)c(F)cc2c(=O)c(C(=O)O)cn(C3CC3)c12 (centres undefined) [GATIFLOXACIN] | 0.25 µg/mL (≈ 0.666 µM) | 2 µg/mL (≈ 5.33 µM) | ≥ 4 µg/mL | 0.25 µg/mL (≈ 0.666 µM) | 0.25 µg/mL (≈ 0.666 µM) | ≥ 4 µg/mL | ≥ 4 µg/mL | 0.12 µg/mL (≈ 0.32 µM) | ≥ 4 µg/mL | 0.12 µg/mL (≈ 0.32 µM) | 4 µg/mL (≈ 10.7 µM) | 0.12 µg/mL (≈ 0.32 µM) | 0.12 µg/mL (≈ 0.32 µM) | ≥ 4 µg/mL | ≥ 4 µg/mL | ≥ 4 µg/mL | 0.25 µg/mL (≈ 0.666 µM) | 2 µg/mL (≈ 5.33 µM) | 0.12 µg/mL (≈ 0.32 µM) |  |
| C[C@H]1COc2c(N3CCN(C)CC3)c(F)cc3c(=O)c(C(=O)O)cn1c23.C[C@H]1COc2c(N3CCN(C)CC3)c(F)cc3c(=O)c(C(=O)O)cn1c23.O [LEVOFLOXACIN] |  | > 32 µg/mL | > 32 µg/mL |  | 3 µg/mL | > 32 µg/mL | > 32 µg/mL |  | > 32 µg/mL |  | > 32 µg/mL |  |  | > 32 µg/mL | > 32 µg/mL | > 32 µg/mL |  | > 32 µg/mL |  |  |
| COc1c(N2C[C@@H]3CCCN[C@@H]3C2)c(F)cc2c(=O)c(C(=O)O)cn(C3CC3)c12 [MOXIFLOXACIN] | 0.25 µg/mL (≈ 0.623 µM) | 4 µg/mL (≈ 9.96 µM) | 8 µg/mL (≈ 19.9 µM) | 0.5 µg/mL (≈ 1.25 µM) | > 0.5 µg/mL | 8 µg/mL (≈ 19.9 µM) | 8 µg/mL (≈ 19.9 µM) |  | 8 µg/mL (≈ 19.9 µM) |  | 4 µg/mL (≈ 9.96 µM) |  |  | 4 µg/mL (≈ 9.96 µM) | 4 µg/mL (≈ 9.96 µM) | 4 µg/mL (≈ 9.96 µM) | 0.5 µg/mL (≈ 1.25 µM) | 4 µg/mL (≈ 9.96 µM) |  |  |
| CO/N=C1\CN(c2nc3c(cc2F)c(=O)c(C(=O)O)cn3C2CC2)CC1CN (centres undefined) [GEMIFLOXACIN] | 0.06 µg/mL (≈ 0.154 µM) | 0.25 µg/mL (≈ 0.642 µM) | 1 µg/mL (≈ 2.57 µM) | 0.12 µg/mL (≈ 0.308 µM) | 0.12 µg/mL (≈ 0.308 µM) | 1 µg/mL (≈ 2.57 µM) | 1 µg/mL (≈ 2.57 µM) | 0.06 µg/mL (≈ 0.154 µM) | 0.5 µg/mL (≈ 1.28 µM) | 0.06 µg/mL (≈ 0.154 µM) | 0.12 µg/mL (≈ 0.308 µM) | 0.06 µg/mL (≈ 0.154 µM) | 0.06 µg/mL (≈ 0.154 µM) | 0.25 µg/mL (≈ 0.642 µM) | 0.25 µg/mL (≈ 0.642 µM) | 0.5 µg/mL (≈ 1.28 µM) | < 0.06 µg/mL | 0.5 µg/mL (≈ 1.28 µM) | 0.03 µg/mL (≈ 0.077 µM) |  |
| O=C(O)c1cn(C2CC2)c2cc(N3CCNCC3)c(F)cc2c1=O [CIPROFLOXACIN] |  | 32 µg/mL (≈ 96.6 µM) | 64 µg/mL (≈ 193 µM) | 1 µg/mL (≈ 3.02 µM) | 2 µg/mL (≈ 6.04 µM) | 32 µg/mL (≈ 96.6 µM) | 64 µg/mL (≈ 193 µM) | 3 µg/mL (≈ 9.05 µM) | 64 µg/mL (≈ 193 µM) |  | 32 µg/mL (≈ 96.6 µM) |  |  | 64 µg/mL (≈ 193 µM) | 64 µg/mL (≈ 193 µM) | 64 µg/mL (≈ 193 µM) | < 4 µg/mL | 64 µg/mL (≈ 193 µM) |  | MIC (Streptococcus pneumoniae [20]): 8 µg/mL; MIC (Streptococcus pneumoniae [21]): 32 µg/mL; MIC (Streptococcus pneumoniae [22]): 32 µg/mL; MIC (Streptococcus pneumoniae [23]): 32 µg/mL; MIC (Streptococcus pneumoniae [24]): < 4 µg/mL; MIC (Streptococcus pneumoniae [25]): 32 µg/mL; MIC (Streptococcus pneumoniae [26]): 32 µg/mL; MIC (Streptococcus pneumoniae [27]): 32 µg/mL; MIC (Streptococcus pneumoniae [28]): 16 µg/mL; MIC (Streptococcus pneumoniae [29]): 2 µg/mL; MIC (Streptococcus pneumoniae [30]): 32 µg/mL; MIC (Streptococcus pneumoniae [31]): 2 µg/mL; MIC (Streptococcus pneumoniae [32]): 32 µg/mL; MIC (Streptococcus pneumoniae [33]): 2 µg/mL; MIC (Streptococcus pneumoniae [34]): 2 µg/mL; MIC (Streptococcus pneumoniae [35]): 1 µg/mL; MIC (Streptococcus pneumoniae [36]): 2 µg/mL |
